Tested on: Fibroblast
Experiment: Multiplex assay against human fibroblast
Assay type: toxicity, cell-based
Method in brief: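 Hoechst33342, BioTracker Green Microtubule Cytoskeleton Dye, MitoTracker Red and Annexin V Alexa Fluor 680 were added to live cells at seeding, and imaging on a CQ1 microscope at 37°C and 5% CO2 followed compound addition. Gating by CellPathfinder machine learning separated cells into Hoechst high-intensity objects or normal cells, then normal cells into healthy, pyknosed or fragmented nuclei, then pyknosed cells into mitotic or apoptotic. Per cents of healthy-nucleus cells are reported for the tubulin, mitochondrial-mass and membrane-permeability phenotypes.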

[1] = 12 h, 1 µM, compound concentration 1 uM, replicate 1
[2] = 12 h, 1 µM, compound concentration 1 uM, replicate 2
[3] = 12 h, 10 µM, compound concentration 10 uM, replicate 1
[4] = 12 h, 10 µM, compound concentration 10 uM, replicate 2
[5] = 24 h, 1 µM, compound concentration 1 uM, replicate 1
[6] = 24 h, 1 µM, compound concentration 1 uM, replicate 2
[7] = 24 h, 10 µM, compound concentration 10 uM, replicate 1
[8] = 24 h, 10 µM, compound concentration 10 uM, replicate 2
[9] = 48 h, 1 µM, compound concentration 1 uM, replicate 1
[10] = 48 h, 1 µM, compound concentration 1 uM, replicate 2
[11] = 48 h, 10 µM, compound concentration 10 uM, replicate 1
[12] = 48 h, 10 µM, compound concentration 10 uM, replicate 2

COc1cc2nc(N3CCN(C(=O)COc4c(OC)cccc4C(C)C)CC3)nc(N)c2cc1OC.Cl.Cl
Population Apoptotic (%) [1]: 50% | Population Fragmented Nuclei (%) [1]: 17% | Population Healthy Nuclei (%) [1]: 51% | Population Hoechst High Intensity Objects (%) [1]: 4% | Population Membrane Permeable-Phenotype (%) [1]: 3% | Population Mitochondria Different-Phenotype (%) [1]: 6% | Population Mitotic Cells (%) [1]: 50% | Population Normal (%) [1]: 95% | Population Pyknosed Nuclei (%) [1]: 30% | Population Tubulin-Different-Phenotype (%) [1]: 40% | Total Cell Count [1]: 123 | Population Apoptotic (%) [2]: 36% | Population Fragmented Nuclei (%) [2]: 39% | Population Healthy Nuclei (%) [2]: 42% | Population Hoechst High Intensity Objects (%) [2]: 9% | Population Membrane Permeable-Phenotype (%) [2]: 5% | Population Mitochondria Different-Phenotype (%) [2]: 7% | Population Mitotic Cells (%) [2]: 63% | Population Normal (%) [2]: 90% | Population Pyknosed Nuclei (%) [2]: 18% | Population Tubulin-Different-Phenotype (%) [2]: 43% | Total Cell Count [2]: 182 | Population Apoptotic (%) [3]: 33% | Population Fragmented Nuclei (%) [3]: 13% | Population Healthy Nuclei (%) [3]: 47% | Population Hoechst High Intensity Objects (%) [3]: 20% | Population Membrane Permeable-Phenotype (%) [3]: 0% | Population Mitochondria Different-Phenotype (%) [3]: 15% | Population Mitotic Cells (%) [3]: 66% | Population Normal (%) [3]: 79% | Population Pyknosed Nuclei (%) [3]: 38% | Population Tubulin-Different-Phenotype (%) [3]: 63% | Total Cell Count [3]: 346 | Population Apoptotic (%) [4]: 29% | Population Fragmented Nuclei (%) [4]: 22% | Population Healthy Nuclei (%) [4]: 46% | Population Hoechst High Intensity Objects (%) [4]: 10% | Population Membrane Permeable-Phenotype (%) [4]: 4% | Population Mitochondria Different-Phenotype (%) [4]: 8% | Population Mitotic Cells (%) [4]: 70% | Population Normal (%) [4]: 89% | Population Pyknosed Nuclei (%) [4]: 30% | Population Tubulin-Different-Phenotype (%) [4]: 56% | Total Cell Count [4]: 283 | Population Apoptotic (%) [5]: 68% | Population Fragmented Nuclei (%) [5]: 23% | Population Healthy Nuclei (%) [5]: 58% | Population Hoechst High Intensity Objects (%) [5]: 3% | Population Membrane Permeable-Phenotype (%) [5]: 1% | Population Mitochondria Different-Phenotype (%) [5]: 9% | Population Mitotic Cells (%) [5]: 31% | Population Normal (%) [5]: 96% | Population Pyknosed Nuclei (%) [5]: 17% | Population Tubulin-Different-Phenotype (%) [5]: 39% | Total Cell Count [5]: 128 | Population Apoptotic (%) [6]: 57% | Population Fragmented Nuclei (%) [6]: 40% | Population Healthy Nuclei (%) [6]: 42% | Population Hoechst High Intensity Objects (%) [6]: 11% | Population Membrane Permeable-Phenotype (%) [6]: 5% | Population Mitochondria Different-Phenotype (%) [6]: 11% | Population Mitotic Cells (%) [6]: 42% | Population Normal (%) [6]: 88% | Population Tubulin-Different-Phenotype (%) [6]: 50% | Total Cell Count [6]: 180 | Population Apoptotic (%) [7]: 40% | Population Fragmented Nuclei (%) [7]: 13% | Population Healthy Nuclei (%) [7]: 45% | Population Hoechst High Intensity Objects (%) [7]: 39% | Population Membrane Permeable-Phenotype (%) [7]: 0% | Population Mitochondria Different-Phenotype (%) [7]: 17% | Population Mitotic Cells (%) [7]: 60% | Population Normal (%) [7]: 60% | Population Pyknosed Nuclei (%) [7]: 41% | Population Tubulin-Different-Phenotype (%) [7]: 38% | Total Cell Count [7]: 344 | Population Apoptotic (%) [8]: 33% | Population Fragmented Nuclei (%) [8]: 25% | Population Healthy Nuclei (%) [8]: 40% | Population Hoechst High Intensity Objects (%) [8]: 23% | Population Membrane Permeable-Phenotype (%) [8]: 4% | Population Mitochondria Different-Phenotype (%) [8]: 5% | Population Mitotic Cells (%) [8]: 66% | Population Normal (%) [8]: 76% | Population Pyknosed Nuclei (%) [8]: 34% | Population Tubulin-Different-Phenotype (%) [8]: 47% | Total Cell Count [8]: 273 | Population Apoptotic (%) [9]: 65% | Population Fragmented Nuclei (%) [9]: 31% | Population Healthy Nuclei (%) [9]: 51% | Population Hoechst High Intensity Objects (%) [9]: 4% | Population Membrane Permeable-Phenotype (%) [9]: 0% | Population Mitochondria Different-Phenotype (%) [9]: 11% | Population Mitotic Cells (%) [9]: 35% | Population Normal (%) [9]: 96% | Population Pyknosed Nuclei (%) [9]: 16% | Population Tubulin-Different-Phenotype (%) [9]: 30% | Total Cell Count [9]: 125 | Population Apoptotic (%) [10]: 42% | Population Fragmented Nuclei (%) [10]: 45% | Population Healthy Nuclei (%) [10]: 43% | Population Hoechst High Intensity Objects (%) [10]: 10% | Population Membrane Permeable-Phenotype (%) [10]: 8% | Population Mitochondria Different-Phenotype (%) [10]: 10% | Population Mitotic Cells (%) [10]: 57% | Population Normal (%) [10]: 89% | Population Pyknosed Nuclei (%) [10]: 11% | Population Tubulin-Different-Phenotype (%) [10]: 57% | Total Cell Count [10]: 193 | Population Apoptotic (%) [11]: 45% | Population Fragmented Nuclei (%) [11]: 12% | Population Healthy Nuclei (%) [11]: 45% | Population Hoechst High Intensity Objects (%) [11]: 52% | Population Membrane Permeable-Phenotype (%) [11]: 2% | Population Mitochondria Different-Phenotype (%) [11]: 10% | Population Mitotic Cells (%) [11]: 54% | Population Normal (%) [11]: 47% | Population Pyknosed Nuclei (%) [11]: 42% | Population Tubulin-Different-Phenotype (%) [11]: 42% | Total Cell Count [11]: 358 | Population Apoptotic (%) [12]: 30% | Population Fragmented Nuclei (%) [12]: 33% | Population Healthy Nuclei (%) [12]: 33% | Population Hoechst High Intensity Objects (%) [12]: 31% | Population Membrane Permeable-Phenotype (%) [12]: 9% | Population Mitochondria Different-Phenotype (%) [12]: 0% | Population Mitotic Cells (%) [12]: 69% | Population Normal (%) [12]: 68% | Population Pyknosed Nuclei (%) [12]: 33% | Population Tubulin-Different-Phenotype (%) [12]: 43% | Total Cell Count [12]: 311

Source: ChEMBL document CHEMBL5058577, “EUbOPEN Chemogenomics Library 2 (Multiplex)” (2022)
